Experimental data: ChEMBL document CHEMBL4346667 (Eur J Med Chem, 2019)
Calls of active or inactive are those of the source. The calls are words filed in the database; no cut-off is given here.

Tests used:
A549 = experiment: Antiproliferative activity against human A549 cells assessed as reduction in cell viability after 48 hrs by MTT assay; assay type: functional, cell-based; settings: A549, 48 h
Outline: (§1)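 Cells grown at 37 °C, 5% CO2; HeLa, HepG2, H8, HL7702 in RPMI 1640 + 10% fetal calf serum, others in high-glucose DMEM + 10% fetal calf serum. Log-phase cells seeded at 4000-12000/well by doubling time. Attached cells were given 10-fold dilutions, 100 µM to 10 nM (DMSO 0.1% v/v), for 48 h. MTT (2 mg/mL) 4 h, formazan in DMSO, A492. IC50 from triplicate means.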

MRC5 = experiment: Antiproliferative activity against human MRC5 cells assessed as reduction in cell viability after 48 hrs by MTT assay; assay type: functional, cell-based; settings: MRC5, 48 h; outline: as §1
MCF7 [1] = experiment: Antiproliferative activity against human MCF7 cells assessed as reduction in cell viability after 48 hrs by MTT assay; assay type: functional, cell-based; settings: MCF7, 48 h; outline: as §1
HMEC = experiment: Antiproliferative activity against human HMEC cells assessed as reduction in cell viability after 48 hrs by MTT assay; assay type: functional, cell-based; outline: as §1
L02 = experiment: Antiproliferative activity against human HL7702 cells assessed as reduction in cell viability after 48 hrs by MTT assay; assay type: functional, cell-based; settings: L02, 48 h; outline: as §1
[2] = Antiproliferative activity against human H8 cells assessed as reduction in cell viability after 48 hrs by MTT assay; assay type: functional, cell-based; outline: as §1
HeLa = experiment: Antiproliferative activity against human HeLa cells assessed as reduction in cell viability after 48 hrs by MTT assay; assay type: functional, cell-based; outline: as §1
HepG2 = experiment: Antiproliferative activity against human HepG2 cells assessed as reduction in cell viability after 48 hrs by MTT assay; assay type: functional, cell-based; settings: HepG2, 48 h; outline: as §1
[3] = Binding affinity to alpha/beta tubulin complex (unknown origin); design: species or system Homo sapiens
Outline: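 SPR assay: tubulin immobilized up to 800 mDeg (response units). Ligands were diluted two-fold from 80 µM to 2.5 µM in PBS with 0.5% (v/v) DMSO and injected at 60 µL/min for 300 s. Running buffer was PBS with 0.5% DMSO, at 25°C.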

Tubulin (Homo sapiens) [4] = target: T1, Tubulin (Homo sapiens) (UniProt P68371+Q9H4B7+P0DPH7+P68366+Q13509+Q71U36+P04350+Q3ZCM7+P07437+P68363+Q9BQE3+Q6PEY2+Q13885+Q9BVA1+Q9BUF5); experiment: Inhibition of tubulin polymerization in human HeLa cells assessed as contracted and rounded cells with disordered abnormal spindles and chromosomal misalignment at 500 nM after 24 hrs by immunofluorescence based confocal microscopy; assay type: cell-based
Outline: (§2)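 HeLa cells on glass coverslips were treated for 24 h at 25, 250 or 500 nM. They were fixed in 4% paraformaldehyde for 1 h and permeabilised with 0.2% Triton X-100 for 20 min. Cells were imaged by fluorescence and confocal microscopy.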

Tubulin (Homo sapiens) [5] = target: T1, Tubulin (Homo sapiens); experiment: Ratio of Kd for PTOX to Kd for test compound for tubulin (unknown origin) by surface plasmon resonance analysis; assay type: protein-complex assay
Outline: (§3)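 SPR binding to immobilised tubulin (up to 800 mDeg) was measured at 25 °C. Compounds were diluted two-fold from 80 to 2.5 µM in PBS with 0.5% DMSO. They were injected at 60 µL/min for 300 s, with PBS containing 0.5% DMSO as running buffer. Kd values came from the titration data.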

Tubulin (Sus scrofa) [6] = target: T2, Tubulin (Sus scrofa) (UniProt P02554+P02550); experiment: Inhibition of porcine tubulin assembly assessed as tubulin growth inhibition incubated for 30 min by fluorometric analysis; assay type: protein assay
Outline: (§4)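 This was a centrifugation assay of tubulin assembly. Tubulin was held at 4 °C with 0.9 mM GTP and 6 mM MgCl2, and aggregates were removed at 90000 g for 10 min at 4 °C. Ligands at 0.05–2 µM (1% DMSO) were incubated for 30 min at 37 °C. Supernatants and pellets were diluted 1:5, and tubulin was read fluorometrically (ex 280, em 323) against standards. The 50% inhibitory concentration came from inhibition curves, as the mean of three experiments.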

MCF7 [7] = experiment: Cell cycle arrest in human MCF7 cells assessed as accumulation of cells at G2/M phase at >=250 nM after 24 hrs by propidium iodide double staining based flow cytometric analysis (reference value: 80%); assay type: functional
Outline: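 Log-phase cells seeded in 6-well plates and, once adhered, treated at 10-1000 nM; incubated in cycles of 6 h on/6 h off up to 48 h. Washed in cold PBS, fixed in 70% ethanol at -20 °C for at least 2 days. Stained with PI (50 µg/mL) 30 min on ice in the dark. 10,000 events on FL2-A vs FL2-W; G1/S/G2/M from DNA modelling. At least three repeats.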

Tubulin (Sus scrofa) [8] = target: T2, Tubulin (Sus scrofa); experiment: Inhibition of porcine tubulin assembly assessed as tubulin growth inhibition at 2 uM incubated for 30 min by fluorometric analysis; assay type: protein assay; outline: as §4
Tubulin (Homo sapiens) [9] = target: T1, Tubulin (Homo sapiens); experiment: Inhibition of tubulin polymerization in human HeLa cells assessed as cellular microtubule disorganization and H3 phosphorylation at 500 nM after 24 hrs by immunofluorescence based confocal microscopy; assay type: cell-based
Outline: as §2, with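 “min. Anti-α-tubulin (1:50 in 2% BSA) was applied for 1 h at RT, then Alexa Fluor 488 anti-rabbit IgG (1:500) for 1 h, then DAPI for 20 min.” for “min.”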

Tubulin (Homo sapiens) [10] = target: T1, Tubulin (Homo sapiens); experiment: Ratio of Kd for colchicine to Kd for test compound for tubulin (unknown origin) by surface plasmon resonance analysis; assay type: protein-complex assay; outline: as §3
MCF7 [11] = experiment: Induction of apoptosis in human MCF7 cells at 250 nM after 48 hrs by Annexin V-FITC/propidium iodide staining-based flow cytometric analysis relative to control (reference value: 11.6%); assay type: functional
Outline: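 MCF7 cells were seeded in 6-well plates and exposed after adhering to graded concentrations for 48 h, in cycles of 6 h on and 6 h off. They were then stained with annexin V (1 µg/mL) and PI (0.5 µg/mL) in Ca2+-enriched binding buffer for 15 min in the dark at room temperature. Flow cytometry recorded 10,000 events, FL1 versus FL2. Apoptosis was taken as early plus late stage, with at least 3 repeats.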

Tubulin = experiment: Binding affinity to tubulin (unknown origin) assessed as dissociation constant by SPR analysis; assay type: protein-complex assay, Homo sapiens
Outline: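 Tubulin immobilised to about 800 mDeg. Injected at 60 µL/min for 300 s; PBS with 0.5% DMSO as running buffer. Measured at 25 °C, with dilution-corrected peak areas.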

T2 sequence (P02550 whole entry, looked up): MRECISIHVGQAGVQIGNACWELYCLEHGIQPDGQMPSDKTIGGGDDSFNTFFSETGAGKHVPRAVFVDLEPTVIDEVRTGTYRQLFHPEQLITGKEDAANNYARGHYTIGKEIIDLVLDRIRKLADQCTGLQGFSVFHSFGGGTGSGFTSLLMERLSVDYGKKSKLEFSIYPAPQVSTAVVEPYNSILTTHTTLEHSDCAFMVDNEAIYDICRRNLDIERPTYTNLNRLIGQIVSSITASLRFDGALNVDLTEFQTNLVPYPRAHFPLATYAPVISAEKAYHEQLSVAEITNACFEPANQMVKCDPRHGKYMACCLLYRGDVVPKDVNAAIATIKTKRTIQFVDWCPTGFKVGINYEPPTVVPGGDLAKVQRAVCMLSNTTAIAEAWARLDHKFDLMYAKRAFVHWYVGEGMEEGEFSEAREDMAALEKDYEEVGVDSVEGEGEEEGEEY
T2 sequence (P02554 whole entry, looked up): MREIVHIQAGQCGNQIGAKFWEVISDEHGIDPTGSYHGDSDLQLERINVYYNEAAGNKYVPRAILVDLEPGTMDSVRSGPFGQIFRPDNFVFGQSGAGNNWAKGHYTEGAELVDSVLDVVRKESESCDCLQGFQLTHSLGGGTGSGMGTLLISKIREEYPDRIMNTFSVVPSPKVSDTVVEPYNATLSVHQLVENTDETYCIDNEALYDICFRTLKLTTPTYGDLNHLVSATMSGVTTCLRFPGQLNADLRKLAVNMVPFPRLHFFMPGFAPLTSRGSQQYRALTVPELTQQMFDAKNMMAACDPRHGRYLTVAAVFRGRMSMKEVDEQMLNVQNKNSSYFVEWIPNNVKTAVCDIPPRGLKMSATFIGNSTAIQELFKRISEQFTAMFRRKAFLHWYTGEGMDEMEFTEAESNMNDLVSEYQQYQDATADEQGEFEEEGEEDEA

Structure (SMILES)	IC50 (A549)	IC50 (MRC5)	IC50 (MCF7 [1])	IC50 (HMEC)	IC50 (L02)	IC50 [2]	IC50 (HeLa)	IC50 (HepG2)	Ki [3]	inhibition (Tubulin (Homo sapiens) [4])	Ratio (Tubulin (Homo sapiens) [5])	GI50 (Tubulin (Sus scrofa) [6])	Activity (MCF7 [7])	inhibition (Tubulin (Sus scrofa) [8])	inhibition (Tubulin (Homo sapiens) [9])	Ratio (Tubulin (Homo sapiens) [10])	Activity (MCF7 [11])	Kd (Tubulin)
COc1cc([C@@H]2c3cc4c(cc3[C@@H](Nc3cccc5cc[nH]c35)[C@H]3COC(=O)[C@H]23)OCO4)cc(OC)c1OC	2.2 µM	38.5 µM	4.8 µM	45.5 µM	30.5 µM	19.4 µM	3.8 µM	2.5 µM	0.05 µM	–	–	–	–	–	–	–	–	–
COc1cc([C@@H]2c3cc4c(cc3[C@@H](Nc3cccc5cccnc35)[C@H]3COC(=O)[C@H]23)OCO4)cc(OC)c1OC	1.2 µM	49.1 µM	1 µM	39.2 µM	37 µM	89.6 µM	2.7 µM	4.6 µM	0.19 µM	–	–	–	–	–	–	–	–	–
COc1cc([C@@H]2c3cc4c(cc3[C@@H](Nc3ccc5ncccc5c3)[C@H]3COC(=O)[C@H]23)OCO4)cc(OC)c1OC	0.3 µM	22.5 µM	0.6 µM	89.2 µM	64.3 µM	80.2 µM	0.7 µM	0.8 µM	0.11 µM	–	–	–	–	–	–	–	–	–
COc1cc([C@@H]2c3cc4c(cc3[C@@H](Nc3cccc5[nH]ncc35)[C@H]3COC(=O)[C@H]23)OCO4)cc(OC)c1OC	2.6 µM	45.6 µM	3 µM	60.5 µM	41.4 µM	25.6 µM	1.8 µM	1.2 µM	0.02 µM	–	–	–	–	–	–	–	–	–
COc1cc2c(c(OC)c1OC)-c1ccc(OC)c(=O)cc1[C@@H](NC(C)=O)CC2 [COLCHICINE]	9.7 µM	6.2 µM	14.3 µM	8.1 µM	9.2 µM	6.1 µM	10.2 µM	5.8 µM	0.11 µM	–	–	–	–	–	–	–	–	–
COC(=O)Nc1nc2cc(C(=O)c3cccs3)ccc2[nH]1 [NOCODAZOLE]	0.2 µM	15.3 µM	0.2 µM	11.5 µM	13.5 µM	18 µM	0.3 µM	0.4 µM	–	Active	–	–	–	–	–	–	–	–
COc1cc([C@@H]2c3cc4c(cc3[C@@H](Nc3ccc5cn[nH]c5c3)[C@H]3COC(=O)[C@H]23)OCO4)cc(OC)c1OC	1 µM	53.6 µM	0.8 µM	52.5 µM	38.4 µM	65.5 µM	0.8 µM	1.9 µM	0.03 µM	–	–	–	–	–	–	–	–	–
COc1cc([C@@H]2c3cc4c(cc3[C@H](O)[C@H]3COC(=O)[C@H]23)OCO4)cc(OC)c1OC [PODOFILOX]	2.6 µM	10.6 µM	2.4 µM	5.6 µM	5 µM	8.4 µM	6.9 µM	2.4 µM	0.27 µM	Active	–	–	–	–	–	–	–	–
COc1cc([C@@H]2c3cc4c(cc3[C@@H](Nc3ccc5cccnc5c3)[C@H]3COC(=O)[C@H]23)OCO4)cc(OC)c1OC	2.3 µM	25.6 µM	1.4 µM	73.5 µM	16.3 µM	9.4 µM	3.1 µM	4.1 µM	0.12 µM	–	–	–	–	–	–	–	–	–
COc1cc([C@@H]2c3cc4c(cc3[C@@H](Nc3cccc5[nH]ccc35)[C@H]3COC(=O)[C@H]23)OCO4)cc(OC)c1OC	2.4 µM	32.4 µM	1.3 µM	64.2 µM	33.6 µM	29.2 µM	2.1 µM	1.8 µM	0.1 µM	–	–	–	–	–	–	–	–	–
COc1cc([C@@H]2c3cc4c(cc3[C@@H](Nc3ccc5[nH]ccc5c3)[C@H]3COC(=O)[C@H]23)OCO4)cc(OC)c1OC	0.5 µM	51.3 µM	0.4 µM	55.2 µM	43.3 µM	29.2 µM	0.9 µM	0.9 µM	0.1 µM	–	–	–	–	–	–	–	–	–
COc1cc([C@@H]2c3cc4c(cc3[C@@H](Nc3ccc5[nH]ncc5c3)[C@H]3COC(=O)[C@H]23)OCO4)cc(OC)c1OC	0.2 µM	60.8 µM	0.2 µM	81.8 µM	50.6 µM	98.4 µM	0.2 µM	0.3 µM	0.06 µM	–	2.7	< 0.1 µM	45%	79%	Active	2.2	60%	9.1 µM
COc1cc([C@@H]2c3cc4c(cc3[C@@H](Nc3cccc5cn[nH]c35)[C@H]3COC(=O)[C@H]23)OCO4)cc(OC)c1OC	5.4 µM	35.5 µM	2.7 µM	43.3 µM	29.4 µM	19.5 µM	2.5 µM	6.3 µM	0.12 µM	–	–	–	–	–	–	–	–	–
COc1cc([C@@H]2c3cc4c(cc3[C@@H](Nc3cccc5ncccc35)[C@H]3COC(=O)[C@H]23)OCO4)cc(OC)c1OC	> 100 µM	70.8 µM	> 100 µM	79.8 µM	89.8 µM	94.2 µM	> 100 µM	> 100 µM	0.06 µM	–	–	–	–	–	–	–	–	–
